Bioassay records (PubChem)
Hits are enriched below; roughly 7.1% of the tested compounds scored in any of these assays.
HCT116 bCat-KO: beta-catenin-lacking colon tumor cell growth suppression | HCT116 beta-catenin knockout viability, CellTiter-Glo, 60 h; stronger effect = lower value | actives 1.5% (n = 140,000) | viability, % at 10 µM;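 active means viability at or under a set limit, the compound median less 4 SD, cut at about 6% in these data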;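 further: 0% = Hyamine 1622 control at 20 µM and 100% = untreated cell control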
HCT116 PTEN-null: PTEN-deleted cell growth suppression | HCT116 PTEN-null viability, CellTiter-Glo, 60 h; stronger effect = lower value | viability, % at 10 µM | actives 1.2% (n = 140,000) | AID 827;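 active means viability at or below a set limit, 4 SD under the median of all tested compounds, cut at about 3.7% in these data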;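 further: PTEN knockout HCT116 line with beta catenin targeted HCT116 as companion control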
Cav32 inh: human Cav3.2 channel inhibition, primary screen; Cav3.2-expressing cells, Fluo-4 calcium fluorescence FDSS; stronger effect = lower value; B-score at 10 µM; actives 4% (n = 100,000);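 active means single-dose well whose peak fluorescence ratio is a statistical outlier from its plate by either plate-standardised score or position-corrected B-score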
Fibroblast inh: blocks proliferation of human lung fibroblasts; actives 1.1% (n = 85,000); LL 47 human lung fibroblast viability, ATP luminescence; stronger effect = lower value; viability, % at 10 µM; AID 719;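 active means viability at or below 50% in the single dose screen; inactive means viability above 50%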;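 further: compound exposure lasted 72 h before the ATP readout; 100% = median luminescence of untreated cell-only wells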
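material = human LL 47 lung fibroblast cells | dosing = compounds added from tenfold dosing solution, 0.1% DMSO final | timing = overnight cell rest, 72 h compound treatment at 37 °C | measured by = CellTiter-Glo luminescence measuring cellular ATP | evaluation = % viability versus median cells-only luminescence | control set = cell-only wells, no compound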
H69AR inhibit: growth inhibitors of human H69AR lung tumor cells; actives 6% (n = 85,000); H69AR lung tumor viability, ATP luminescence, 72 h; stronger effect = lower value; AID 598; viability, % at 10 µM;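 active means viability at or below 40%; inactive means viability above 40%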;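 further: multidrug resistant small cell line overexpressing MRP-1 efflux transporter; 100% = mean luminescence of untreated control wells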
HUVEC prolif 384: blocks proliferation of human endothelial cells; actives 1.1% (n = 86,000); HUVEC proliferation, CellTiter-Glo luminescence, 72 h; stronger effect = lower value; viability, % at 10 µM (by protocol);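 active means viability at or below 30%; inactive means viability above 30%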;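 further: 100% = median luminescence of DMSO-only cell control wells on each plate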
Active calls of the source: *; x = no result given.

SMILES	HCT116 bCat-KO	HCT116 PTEN-null	Cav32 inh	Fibroblast inh	H69AR inhibit	HUVEC prolif 384
CCN(CC)S(=O)(=O)c1cc(C(=O)OCC(=O)Nc2cccc(Br)c2)ccc1F	89	101	x	x	x	x
O=C(Cn1c2ccccc2c(=O)c2cc([N+](=O)[O-])ccc21)Nc1ccccc1Cl	47	54	x	x	x	x
O=C(Oc1ccc(Cl)c2cccnc12)c1ccco1	5.3*	6	0.34	4.2*	1.3*	32
O=C(Nc1cc(Sc2nc3ccccc3s2)cc([N+](=O)[O-])c1)c1cccc(F)c1F	55	35	x	x	x	x
C=C(C)C(=O)Nc1cccc(C2=NOC3(C2)C[C@H](C(N)=O)N(C(=O)c2ccccc2C(=O)c2ccccc2)C3)c1 (stereo partly drawn)	x	x	-0.082	x	x	x
CCn1c(COc2ccc3c(c2)CCCC3)nnc1SCC(=O)Nc1ccc(C(=O)OC)cc1	97	90	x	x	x	x
CC(=O)c1cccc(NC(=S)NCCCCc2ccccc2)c1	80	80	x	x	x	x
Cc1cc(NC(=O)CN2C(=O)NC3(CCC(C)CC3)C2=O)no1 (stereo not drawn)	91	93	x	x	x	x
COc1ccccc1NC(=O)C1=C(C)Nc2nnnn2C1c1cc(Br)ccc1OC (stereo not drawn)	44	59	-0.053	83	17*	91
COc1ccccc1N1CCN(c2cc(C)nc3nc(C)nn23)CC1	87	92	0.036	99	40*	99
Cc1ccc(-c2noc(CCC(=O)NCCCN3CCN(c4cccc(Cl)c4)CC3)n2)cc1	7	5	-0.084	57	37*	23*
COCCCNC(=O)C(C#N)c1nc2ccccc2nc1N1CCCC1 (stereo not drawn)	87	95	-5.6*	106	96	74
CCOc1ccc(S(=O)(=O)Oc2ccc3ccccc3c2)cc1	75	77	x	x	x	x
O=C(Nc1nnc(-c2ccc(Cl)cc2)o1)c1ccc(N2C(=O)CCC2=O)cc1	75	82	x	x	x	x
O=C(COc1ccc(Br)cc1)N1CCN(c2ccccc2)CC1	102	114	-3.3*	108	101	95
Cc1ccc(Nc2nc(N)nc(CN3CCCCCC3)n2)c(C)c1	72	80	0.74	101	85	99
Cc1ccc(S(=O)(=O)CC#CCOC(=O)c2ccc([N+](=O)[O-])cc2)cc1	71	92	-0.037	43*	1.6*	43
CCC(=O)Oc1ccc(C(=O)Nc2c[nH]c(=O)[nH]c2=O)cc1	87	88	x	x	x	x
CC(=O)N(NC(=O)c1ccc(C)cc1)C1CC(=O)N(c2ccccc2Cl)C1=O (stereo not drawn)	93	97	x	x	x	x
C/C(CC1CC2=C(CC1(C)C)C(C)(C)CCC2)=N\NC(N)=S (stereo not drawn)	9	28	-3.1	95	23*	36
CCc1ccc2[nH]c(=O)c(CN(Cc3ccco3)S(=O)(=O)c3ccc4c(c3)OCCO4)cc2c1	80	87	0.16	73	23*	71
C/C(=N\NC(=O)c1c(Cl)cnn1C)c1ccc(NC(=O)c2ccncc2)cc1	95	95	x	x	x	x
Cc1ccc(-c2noc(CCC(=O)Nc3ccccc3C)n2)cc1	100	112	-0.81	97	102	94
O=C1NC2(CCc3ccccc32)C(=O)N1CCOc1ccc(Cl)cc1 (stereo not drawn)	90	90	-4.8*	x	x	x
O=C(CCn1c(=S)[nH]c2cc3c(cc2c1=O)OCO3)N1CCc2ccccc2C1	91	92	x	98	97	79
SMILES	HCT116 bCat-KO	HCT116 PTEN-null	Cav32 inh	Fibroblast inh	H69AR inhibit	HUVEC prolif 384
CNC(=S)N1N=C(c2ccc(C)cc2)CC1c1ccc(OC)cc1 (stereo not drawn)	82	77	-4.1*	x	x	x
COc1ccc(CN(C)CC(=O)Nc2ccc(Cl)cc2C(F)(F)F)c(OC)c1	46	56	x	x	x	x
O=C(COc1ccccc1)N/N=C/c1ccc([N+](=O)[O-])o1	1.3*	1.0*	x	x	x	x
CCCCCNC(=O)C(C#N)c1nc2ccccc2nc1N1CCCC1 (stereo not drawn)	95	87	-7.1*	102	96	102
Cc1nn(-c2ccccc2)c2[nH]c(=O)c(CNCCN3CCOCC3)cc12	108	103	0.36	101	99	95
COc1cc2c(cc1OC)C(Nc1ccccc1)=NC(C)(C)C2	85	83	x	x	x	x
COC(=O)C1=C(C)N(C)C(C)=C(C(=O)OC)C1c1ccc(F)c(Br)c1	60	56	-6.8*	89	89	90
Cc1cccc(NC(=S)NC(=O)c2ccco2)n1	93	94	x	x	x	x
